Assay results published in ChEMBL document CHEMBL4359864, “The synthesis and in vitro biological evaluation of novel fluorinated tetrahydrobenzo[j]phenanthridine-7,12-diones against Mycobacterium tuberculosis” (Eur J Med Chem, 2019).

tested on: Mycobacterium tuberculosis variant bovis BCG; test: Antimycobacterial activity against Mycobacterium bovis BCG ATCC 35737 by resazurin dye based fluorimetric assay; type: functional, organism-based
Outline: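 Resazurin microtiter method as for the bacterial panel. Mycobacteria grown in 7H9 with 10% OADC and 0.5% glycerol; for BCG, 0.05% Tween 80 replaced the glycerol. Cultures were sonicated and needle-passed to single cells. Incubation at 37°C, or 32°C for M. marinum. Fluorescence read at ex 550/em 590 nm; mean of triplicates.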

Structure (SMILES)	IC50 [µM]
O=C1C2=C(C(=O)c3c1cnc1ccc(C(F)(F)F)cc31)C1CCC2C1 (configuration not stated)	12.5
O=C1C2=C(C(=O)c3c1cnc1ccccc31)C1CCC2C1 (configuration not stated)	7.9
O=C1C2=C(C(=O)c3c1cnc1cc(C(F)(F)F)ccc31)C1CCC2C1 (configuration not stated)	15
O=C1C2=C(C(=O)c3c1cnc1ccc(F)cc31)C1CCC2C1 (configuration not stated)	10.3
O=C1C2=C(C(=O)c3c1cnc1c(F)cccc31)C1CCC2C1 (configuration not stated)	5.03
O=C1C2=C(C(=O)c3c1cnc1cc(F)ccc31)C1CCC2C1 (configuration not stated)	17.4
COc1c(N2C[C@@H]3CCCN[C@@H]3C2)c(F)cc2c(=O)c(C(=O)O)cn(C3CC3)c12 [MOXIFLOXACIN]	0.03
